In brackets after ≈: the same amount, converted by molar mass.
Tested on: L1210
Experiment: Tested in vitro for inhibitory activity against L1210 murine leukemia
Type: functional, cell-based
Conditions: Mus musculus
In short: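 L1210 suspension cells grown in McCoy's 5A with 10% horse serum, 10% CO2, 37 °C. Drug dissolved in water and added to 10^5 cells/tube at final 0.01, 0.1, 1 and 10 µg/mL.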
`NCCCCNc1ccc(NCCCCN)c2c1C(=O)c1ccncc1C2=O` gave an IC50 of 1.5 µg/mL (≈ 3.93 µM). With `CC(C)N(CCNc1ccc(NCCN(C(C)C)C(C)C)c2c1C(=O)c1ccncc1C2=O)C(C)C` the IC50 was 1.8 µg/mL (≈ 3.65 µM). In the case of `O=C1c2ccncc2C(=O)c2c(NCCNCCO)ccc(NCCNCCO)c21`, the IC50 is reported as 0.06 µg/mL (≈ 0.145 µM). In the case of `CC(C)NCCNc1ccc(NCCNC(C)C)c2c1C(=O)c1ccncc1C2=O`, the IC50 is reported as 0.03 µg/mL (≈ 0.0733 µM). `CCCNCCNc1ccc(NCCNCCC)c2c1C(=O)c1ccncc1C2=O` showed an IC50 of 0.04 µg/mL (≈ 0.0977 µM). Compound `CN(C)CCCNc1ccc(NCCCN(C)C)c2c1C(=O)c1ccncc1C2=O` has an IC50 of 0.3 µg/mL (≈ 0.733 µM). `COCCNCCNc1ccc(NCCNCCOC)c2c1C(=O)c1ccncc1C2=O` showed an IC50 of 0.44 µg/mL (≈ 0.997 µM). `NCCCNc1ccc(NCCCN)c2c1C(=O)c1ccncc1C2=O` showed an IC50 of 0.1 µg/mL (≈ 0.283 µM). `O=C1c2ccncc2C(=O)c2c(NCCN3CC3)ccc(NCCN3CC3)c21` showed an IC50 of 0.002 µg/mL (≈ 0.0053 µM). `CCN(CC)CCNc1ccc(NCCN(CC)CC)c2c1C(=O)c1ccncc1C2=O` showed an IC50 of 0.06 µg/mL (≈ 0.137 µM). `CC(=O)NCCNc1ccc(NCCNC(C)=O)c2c1C(=O)c1ccncc1C2=O` gave an IC50 greater than 10 µg/mL. Work on `CCNCCNc1ccc(NCCNCC)c2c1C(=O)c1ccncc1C2=O` yielded an IC50 of 0.01 µg/mL (≈ 0.0262 µM).

Tested on: LoVo
Experiment: Tested in vitro for cytotoxic activity against Human colon Adenocarcinoma sensitive cell line (LoVo)
Type: functional, cell-based
Conditions: not given
In short: (§1)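 LoVo and doxorubicin-resistant LoVo/Dx colon cells grown in Ham's F12 with 10% fetal calf serum, glutamine, vitamins and Hepes at 37 °C. 2.5 × 10^5 cells/mL plated and preincubated 24 h, then exposed to drug for 144 h. MTT read-out at 570 nm. IC50 (µg/mL) derived; resistance index = IC50 resistant / IC50 sensitive line.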
`NCCCCNc1ccc(NCCCCN)c2c1C(=O)c1ccncc1C2=O` gave an IC50 of 2.27 µg/mL (≈ 5.95 µM). With `CC(C)N(CCNc1ccc(NCCN(C(C)C)C(C)C)c2c1C(=O)c1ccncc1C2=O)C(C)C` the IC50 was 2.5 µg/mL (≈ 5.06 µM). In the case of `O=C1c2ccncc2C(=O)c2c(NCCNCCO)ccc(NCCNCCO)c21`, the IC50 is reported as 1.3 µg/mL (≈ 3.14 µM). Work on `CC(C)NCCNc1ccc(NCCNC(C)C)c2c1C(=O)c1ccncc1C2=O` yielded an IC50 of 0.3 µg/mL (≈ 0.733 µM). In the case of `CCCNCCNc1ccc(NCCNCCC)c2c1C(=O)c1ccncc1C2=O`, the IC50 is reported as 0.2 µg/mL (≈ 0.488 µM). Compound `CN(C)CCCNc1ccc(NCCCN(C)C)c2c1C(=O)c1ccncc1C2=O` has an IC50 of 0.15 µg/mL (≈ 0.366 µM). `NCCCNc1ccc(NCCCN)c2c1C(=O)c1ccncc1C2=O` gave an IC50 of 2.1 µg/mL (≈ 5.94 µM). In the case of `CCN(CC)CCNc1ccc(NCCN(CC)CC)c2c1C(=O)c1ccncc1C2=O`, the IC50 is reported as 0.29 µg/mL (≈ 0.663 µM).

Species: Mus musculus
Experiment: The compound was tested for antitumor activity against P388 murine leukemia
Type: functional
Conditions: not given
In short: (§2)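 P388 cells kept by serial ip passage (10^5 cells) in DBA2 male mice. CD2F1 mice inoculated iv with 10^6 cells on day 0. Drug given iv on days 1, 4 and 7. Daily observation for toxicity and survival over 60 days. Median survival time per group, expressed as %T/C = MST treated/MST control × 100.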
Work on `NCCCCNc1ccc(NCCCCN)c2c1C(=O)c1ccncc1C2=O` yielded a T/C of 100%.

Tested on: not listed separately
Experiment: The compound was tested for antitumor activity against P388 murine leukemia by measuring maximum tolerated dose
Type: ADME, organism-based
Conditions: mouse, in vivo; read-out: LD10
In short: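 CD2F1 mice were given 10^6 P388 cells iv, followed by iv treatment on days 1, 4 and 7 after transplantation. Mice were observed daily for toxicity and survival for 60 days. The value is the maximum tolerated dose, taken as LD10, or else the maximum dose administered.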
For `NCCCCNc1ccc(NCCCCN)c2c1C(=O)c1ccncc1C2=O`, the MTD was 35 mg/kg/day. In the case of `O=C1c2ccncc2C(=O)c2c(NCCNCCO)ccc(NCCNCCO)c21`, the MTD is reported as 40 mg/kg/day. For `NCCCNc1ccc(NCCCN)c2c1C(=O)c1ccncc1C2=O`, the MTD was 40 mg/kg/day. `CCN(CC)CCNc1ccc(NCCN(CC)CC)c2c1C(=O)c1ccncc1C2=O` gave an MTD of 60 mg/kg/day.

Tested on: P388
Experiment: Tested for antitumor activity against P388 murine leukemia
Type: functional, Mus musculus
Conditions: not given
In short: as §2
In the case of `O=C1c2ccncc2C(=O)c2c(NCCNCCO)ccc(NCCNCCO)c21`, the T/C is reported as 118%. `NCCCNc1ccc(NCCCN)c2c1C(=O)c1ccncc1C2=O` gave a T/C of 155%. Work on `CCN(CC)CCNc1ccc(NCCN(CC)CC)c2c1C(=O)c1ccncc1C2=O` yielded a T/C of 122%.

Tested on: not listed separately
Experiment: Resistance index is the ratio of IC50 of resistant cell line/IC50 of sensitive cell line
Type: functional
Conditions: not given
In short: as §1
Compound `NCCCCNc1ccc(NCCCCN)c2c1C(=O)c1ccncc1C2=O` has a Ratio of 0.4. `CC(C)N(CCNc1ccc(NCCN(C(C)C)C(C)C)c2c1C(=O)c1ccncc1C2=O)C(C)C` gave a Ratio of 1.1. Work on `O=C1c2ccncc2C(=O)c2c(NCCNCCO)ccc(NCCNCCO)c21` yielded a Ratio of 76. `CC(C)NCCNc1ccc(NCCNC(C)C)c2c1C(=O)c1ccncc1C2=O` gave a Ratio of 11. With `CCCNCCNc1ccc(NCCNCCC)c2c1C(=O)c1ccncc1C2=O` the Ratio was 14. For `CN(C)CCCNc1ccc(NCCCN(C)C)c2c1C(=O)c1ccncc1C2=O`, the Ratio was 2.4. `NCCCNc1ccc(NCCCN)c2c1C(=O)c1ccncc1C2=O` showed a Ratio of 26. In the case of `CCN(CC)CCNc1ccc(NCCN(CC)CC)c2c1C(=O)c1ccncc1C2=O`, the Ratio is reported as 2.4.

Tested on: LoVo/DX (Homo sapiens)
Experiment: Tested in vitro for cytotoxic activity against Doxorubicin resistant Human colon Adenocarcinoma cell line
Conditions: not given
Work on `NCCCCNc1ccc(NCCCCN)c2c1C(=O)c1ccncc1C2=O` yielded an IC50 of 0.83 µg/mL (≈ 2.18 µM). In the case of `CC(C)N(CCNc1ccc(NCCN(C(C)C)C(C)C)c2c1C(=O)c1ccncc1C2=O)C(C)C`, the IC50 is reported as 2.8 µg/mL (≈ 5.67 µM). For `O=C1c2ccncc2C(=O)c2c(NCCNCCO)ccc(NCCNCCO)c21`, the IC50 was 99.5 µg/mL (≈ 241 µM). In the case of `CC(C)NCCNc1ccc(NCCNC(C)C)c2c1C(=O)c1ccncc1C2=O`, the IC50 is reported as 3.4 µg/mL (≈ 8.3 µM). For `CCCNCCNc1ccc(NCCNCCC)c2c1C(=O)c1ccncc1C2=O`, the IC50 was 2.8 µg/mL (≈ 6.84 µM). For `CN(C)CCCNc1ccc(NCCCN(C)C)c2c1C(=O)c1ccncc1C2=O`, the IC50 was 0.36 µg/mL (≈ 0.879 µM). Work on `NCCCNc1ccc(NCCCN)c2c1C(=O)c1ccncc1C2=O` yielded an IC50 of 54.5 µg/mL (≈ 154 µM). In the case of `CCN(CC)CCNc1ccc(NCCN(CC)CC)c2c1C(=O)c1ccncc1C2=O`, the IC50 is reported as 0.69 µg/mL (≈ 1.58 µM).

Reference: ChEMBL document CHEMBL1127837, “6,9-Bis[(aminoalkyl)amino]benzo[g]isoquinoline-5,10-diones. A novel class of chromophore-modified antitumor anthracene-9,10-diones: synthesis and antitumor evaluations” (J Med Chem, 1994)
